Bioassay records from PubChem.
TRPC4 inh – blocks the mouse TRPC4 cation channel. 0.39% of 300,000 active. HEK293 TRPC4beta/mu-opioid, DAMGO-evoked Fluo4 calcium flux; active compounds read low. B-score at 10 µM. Q9QUQ5;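 active = B-score over 3 SD under the library average, no early fluorescence shift, positive overall ratio signal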
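Test system – stable TRPC4beta/mu-opioid receptor HEK293 cells · Probe or stimulus – DAMGO, a submaximal dose followed by a maximal one · Dosing – one concentration per compound · Signal – Fluo4 calcium fluorescence by kinetic imaging, 5 s 1 Hz baseline · Evaluation – per-well B score of integrated baseline-normalized Fluo4 ratio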
TRPC6 inhibitor – blocks the mouse TRPC6 cation channel; B-score at 10 µM; HEK293-TRPC6, membrane potential dye, ACh-evoked depolarization; active compounds read low; 1.1% of 310,000 active; AID 2553;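 active = B-score under library mean minus 3 SD, initial fluorescence not abnormally high, positive integrated signal ratio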;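 also: B-score derived from integrated fluorescence ratio over the kinetic read; more negative B-score means stronger inhibition of depolarization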
Target sequence (Q61143 whole entry, looked up): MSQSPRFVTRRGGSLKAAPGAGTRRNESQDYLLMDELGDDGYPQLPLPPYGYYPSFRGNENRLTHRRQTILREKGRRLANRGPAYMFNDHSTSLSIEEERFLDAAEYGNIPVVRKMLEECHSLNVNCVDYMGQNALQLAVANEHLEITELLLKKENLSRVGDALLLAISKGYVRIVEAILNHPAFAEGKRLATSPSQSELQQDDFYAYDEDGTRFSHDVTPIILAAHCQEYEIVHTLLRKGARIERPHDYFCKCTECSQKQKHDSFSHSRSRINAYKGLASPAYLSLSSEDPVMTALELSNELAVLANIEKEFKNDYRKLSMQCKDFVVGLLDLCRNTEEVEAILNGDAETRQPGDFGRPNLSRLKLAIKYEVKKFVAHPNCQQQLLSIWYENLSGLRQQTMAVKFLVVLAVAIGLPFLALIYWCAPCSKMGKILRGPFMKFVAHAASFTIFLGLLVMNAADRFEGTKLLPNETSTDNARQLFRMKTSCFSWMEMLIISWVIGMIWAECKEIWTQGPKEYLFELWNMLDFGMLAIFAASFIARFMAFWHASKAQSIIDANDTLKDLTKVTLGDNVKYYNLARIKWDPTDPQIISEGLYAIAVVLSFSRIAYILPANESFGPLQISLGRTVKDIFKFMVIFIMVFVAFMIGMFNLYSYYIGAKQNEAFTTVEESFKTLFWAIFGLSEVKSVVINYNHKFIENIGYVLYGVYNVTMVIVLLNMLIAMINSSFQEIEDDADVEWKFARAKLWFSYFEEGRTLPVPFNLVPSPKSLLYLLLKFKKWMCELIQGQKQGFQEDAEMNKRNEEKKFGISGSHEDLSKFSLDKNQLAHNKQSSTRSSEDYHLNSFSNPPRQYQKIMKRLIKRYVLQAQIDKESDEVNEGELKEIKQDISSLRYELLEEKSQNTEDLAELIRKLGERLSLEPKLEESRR
TRPC4 act – activators of mouse TRPC4 channel | Q9QUQ5 | HEK293 TRPC4beta/mu-opioid, Fluo4 calcium fluorescence; active compounds read high | B-score at 10 µM | 0.49% of 310,000 active | AID 2237;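 active = B-score above 5 SD of library B-scores, and initial fluorescence ratio not above library mean plus 5 SD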;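 also: positive B-score marks a calcium rise read as TRPC4 activation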
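System – HEK293 cells stably co-expressing mouse TRPC4beta and mu-opioid receptor · Signal – Fluo4 calcium-sensitive dye fluorescence, kinetic, 1 Hz baseline · Benchmarks – buffer (low) and maximal DAMGO (high) · Read-out – B score of integrated fluorescence ratio per well · Incubation – dye loading 45 min room temperature, 110 s kinetic read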
TRPC4 PAM – TRPC4 (mouse) allosteric potentiation. 0.42% of 310,000 active. HEK293 TRPC4beta/mu-opioid, DAMGO EC20, Fluo-4 Ca2+ flux; active compounds read high. AID 2227. B-score at 10 µM. Q9QUQ5;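 active = B-score of calcium response area above 5 SD of library B-scores, with initial fluorescence ratio within 5 SD of library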;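 also: B-score of integrated fluorescence ratio over time as area under calcium response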
TRPC6 activator – activates the mouse TRPC6 cation channel; 0.13% of 310,000 active; B-score at 10 µM; HEK293-TRPC6 membrane potential dye fluorescence; active compounds read high; Q61143; AID 2550;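 active = B-score of the integrated fluorescence ratio above library mean plus 3 SD, and starting fluorescence ratio within library mean plus 5 SD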;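 also: higher score means more depolarization so channel activation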
* = called active by the depositor; i = inactive; . = not tested or not shown. Shown are actives, neighbours in structure and some others; about 2.3% of the full set was active somewhere.

SMILES | TRPC4 inh | TRPC6 inhibitor | TRPC4 act | TRPC4 PAM | TRPC6 activator
COC(=O)c1cc(NC(=S)NC(=O)c2ccccc2)ccc1N1CCOCC1 | i | i | i | i | i
CN(C)C(CNC(=O)c1ccc(C(F)(F)F)cc1)c1ccco1 (centres undefined) | -7* | i | 86* | i | i
N=c1n(N)c2ccccc2n1CC(=O)c1ccc(Br)cc1 | i | i | i | i | i
Cc1cccc(OCCCCCn2ccnc2)c1C | i | i | 69* | i | i
NCCNC(=O)c1c(NC(=O)c2ccccc2)sc2c1CCCC2 | i | i | 175* | i | i
O=C1/C(=C/c2ccncc2)SC(=S)N1Cc1ccccc1 | i | i | i | 12* | i
C/C(Cc1ccccc1)=N\NC(=O)CNC(=O)COc1cccc(C)c1 | i | i | 80* | i | i
CCCN1CCC(NC(=O)Nc2ccccc2C(=O)OC)CC1 | i | i | 71* | i | i
CCOc1cc(CNCCCN2CCOCC2)cc(Br)c1OCC(=O)Nc1cccc(C(F)(F)F)c1 | -6* | i | i | i | i
CN(CC1CCCN(CCc2cccc(C(F)(F)F)c2)C1)C(=O)c1cc2ccccc2o1 (centres undefined) | -8* | i | i | i | i
CN(C)CCCSc1nc(-c2ccccc2)nc2c1CCC2 | i | i | i | 16* | i
Cc1nc(N2CCCCC2)sc1C(=O)c1ccc(SCCO)c([N+](=O)[O-])c1 | i | i | i | i | i
O=C1c2cccc3cccc(c23)C(=O)N1CC1CCN(CC(O)COc2ccc3ccccc3c2)CC1 (centres undefined) | i | i | i | i | i
O=c1c(C=NCCN2CCNCC2)c(-c2ccccc2)[nH]n1-c1ccc([N+](=O)[O-])cc1 | i | -6.6* | i | i | i
CCOc1ccc(S(=O)(=O)N(C)c2ccc(OCC(=O)N3c4ccc(C)cc4C4CN(C)CCC43)cc2)cc1 (centres undefined) | i | i | i | i | i
Cc1cccc(-n2cc(-c3ccccc3)c3c(NN4CCOCC4)ncnc32)c1 | i | i | i | 14* | i
COc1ccc(-c2nc3ccc(C)cn3c2NCc2ccc3c(c2)OCO3)cc1 | i | i | i | i | i
Cc1ccc(NC(=O)c2cccc3cccnc23)cc1 | i | i | i | i | i
c1ccc2c(CC3=NCCN3)cccc2c1 | i | i | i | i | i
CN(C)CCSc1nc(-c2ccccc2)nc2c1CCC2 | i | i | i | i | i
N#Cc1c2n(c(=S)n(-c3ccc(OC(F)F)cc3)c1=O)CCCCC2 | i | i | i | 13* | i
Cc1c(NC(=O)CN2C(=O)NC3(CCC(C)CC3)C2=O)c(=O)n(-c2ccccc2)n1C (centres undefined) | i | i | i | i | i
Cc1cc(C)c2c(=O)n(CC(=O)NCCCN3CCN(c4ccccc4F)CC3)sc2n1 | -5* | i | i | i | i
CCOc1ccc(C(C(=O)NCC2CCCO2)N(Cc2cccnc2)C(=O)c2snc(C(N)=O)c2N)cc1 (centres undefined) | -6* | i | i | i | i
CC1(c2ccccc2)O[C@@H]2C[C@H]3[C@@H]4CCC5=CC(=O)C=C[C@]5(C)[C@@]4(F)[C@@H](O)C[C@]3(C)[C@]2(C(=O)CO)O1 (some centres undefined) | i | i | i | 12* | i
SMILES | TRPC4 inh | TRPC6 inhibitor | TRPC4 act | TRPC4 PAM | TRPC6 activator
O=C(NCc1ccco1)c1cnn2c1NC(c1ccc(Br)cc1)CC2C(F)(F)F (centres undefined) | i | i | i | 13* | i
O=C(O)COc1ccccc1C(Nc1cccnc1)c1cc(Cl)c2cccnc2c1O (centres undefined) | i | i | i | i | i
CC1(COS(N)(=O)=O)CCCCC1 | i | i | i | i | i
Cc1cc(C)cc(OCC(=O)N/N=C\c2cn(C)nc2C)c1 | i | i | i | i | i
C#CCOc1ccc(C2C3=C(CCCC3=O)N(CC(=O)O)C3=C2C(=O)CCC3)cc1Br | i | i | i | i | i
Fc1ccc(-n2cc(CNCCc3ccncc3)c(-c3ccccc3Cl)n2)cc1 | -6* | i | i | i | i
CC(=O)N(CCC(Cc1ccccc1)c1ccc2c(c1)OCO2)Cc1ccccc1F (centres undefined) | i | i | i | i | i
OC(CNCCc1ccc(C(F)(F)F)cc1)COc1cccc2ccccc12 (centres undefined) | i | i | 60* | i | i
COc1ccc(Nc2cc(C)c3c(O)cccc3n2)cc1 | -5* | i | i | i | i
Cc1cc(OCCCn2ccnc2)ccc1C(C)C | i | i | i | i | i
CCCN1CCN(C(=S)NCc2ccc(Cl)cc2)CC1 | i | i | i | 22* | i
COc1ccc2oc(=Nc3ccccc3)c(-c3nc4ccccc4[nH]3)cc2c1 | i | i | i | i | i
COC(=O)c1cc2c(=O)c3ccccc3oc2nc1/C=C/N(C)C | i | i | 69* | i | i
Cc1ccc(CN(C(=O)COc2cccc(C)c2C)C2CCS(=O)(=O)C2)o1 (centres undefined) | i | i | i | i | i
COc1ccc(C2C(O)C(c3c[nH]c4ccccc34)=NN2C(=O)CCl)cc1 (centres undefined) | i | i | i | 21* | i
COCCNC(=O)/C(C#N)=C/c1ccc(N2CCOCC2)o1 | i | i | i | i | i
CC(=O)n1cc([C@H]2C=C(C(N)=O)O[C@@H](OCc3ccc(CO)cc3)C2)c2ccccc21 | i | i | 51* | i | i
CCOC(=O)c1c(N)c2cc([N+](=O)[O-])ccc2n1C | i | i | i | i | i
CN(C)C(CNC(=S)Nc1ccc(F)cc1)c1cccnc1 (centres undefined) | i | i | 80* | i | i
CCC(=O)N1CCN(c2ccccc2NC(=O)c2cccs2)CC1 | i | i | i | i | i
Cc1ccc(O)c(NC(=S)NC(=O)Cc2ccc(Cl)cc2)c1 | i | i | i | 12* | i
O=C(COC(=O)C1CC(=O)N(Cc2ccccc2)C1)c1ccc(F)cc1 (centres undefined) | i | i | i | i | i
CCCCN(C)C(=O)Cn1nc(Cc2ccncc2)c2ccccc2c1=O | i | i | i | i | i
CCCC/C(O)=C1\C(=O)CC(C)(C)CC1=Nc1ccc(OC)cc1 | i | i | i | 12* | i
CCN1CCN(c2ccc(S(=O)(=O)N3CCCCC3)cc2NC(=O)Cc2c(F)cccc2Cl)CC1 | i | i | i | 11* | i
O=C(COc1ccc(Cl)cc1Cl)NCCCn1ccnc1 | i | i | i | i | i
CCSc1nc(N)c2c3c(sc2n1)CN(C)CC3 | i | -5.3* | i | i | i
Cc1ccc(-n2c3nc(=O)[nH]c(=O)c-3cc3cc([N+](=O)[O-])ccc32)cc1C | i | i | i | 10* | i
Cc1ccc(CSc2cc(C)[nH]c(=O)n2)cc1 | i | i | i | i | i
